Screens deposited in PubChem by several laboratories.
Most compounds without a hit are left out; they make up all but 2% or so of the library.
EBI2 antag = blocks human EBI2 receptor beta-arrestin signaling | AID 651636 | P32249 | 360,000 tested, 0.81% active | EBI2 beta-arrestin recruitment, luminescence, 7a,25-OHC stimulated | inhibition, % at 5 µM; in the data active = inhibition above about 38%;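 note: enzyme fragment complementation signal reports receptor beta-arrestin coupling in cells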
APJ antagonist = blocks the human apelin receptor APJ; CHO-K1 APJ beta-arrestin complementation, luminescence; inhibition, % at 20 µM; 330,000 tested, 0.32% active; AID 2521;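 active = inhibition above about 40% at 20 µM, limit read from the data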;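 note: cells challenged with 10 nM apelin-13 agonist together with compound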
Target sequence (P35414 whole entry, looked up): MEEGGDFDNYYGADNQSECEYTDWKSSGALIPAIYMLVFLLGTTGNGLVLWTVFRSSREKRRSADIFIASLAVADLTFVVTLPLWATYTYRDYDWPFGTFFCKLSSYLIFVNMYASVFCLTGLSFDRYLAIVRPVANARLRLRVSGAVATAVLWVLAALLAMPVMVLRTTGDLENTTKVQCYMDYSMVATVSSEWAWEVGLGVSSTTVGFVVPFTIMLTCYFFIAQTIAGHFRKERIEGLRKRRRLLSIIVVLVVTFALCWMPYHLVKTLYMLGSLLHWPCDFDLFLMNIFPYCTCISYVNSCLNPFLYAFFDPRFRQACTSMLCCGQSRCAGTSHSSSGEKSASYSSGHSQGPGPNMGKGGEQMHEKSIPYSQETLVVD
CXCR6 block = CXCR6 (human) receptor inhibition; O00574; CHO-K1 PathHunter CXCR6 beta-arrestin, luminescence; inhibition, % at 20 µM; 360,000 tested, 0.36% active; in the data active = inhibition above about 34%, passing the limit was not always enough;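 note: antagonist mode with CXCL16 agonist at 10 nM final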
Target sequence (O00574 whole entry, looked up): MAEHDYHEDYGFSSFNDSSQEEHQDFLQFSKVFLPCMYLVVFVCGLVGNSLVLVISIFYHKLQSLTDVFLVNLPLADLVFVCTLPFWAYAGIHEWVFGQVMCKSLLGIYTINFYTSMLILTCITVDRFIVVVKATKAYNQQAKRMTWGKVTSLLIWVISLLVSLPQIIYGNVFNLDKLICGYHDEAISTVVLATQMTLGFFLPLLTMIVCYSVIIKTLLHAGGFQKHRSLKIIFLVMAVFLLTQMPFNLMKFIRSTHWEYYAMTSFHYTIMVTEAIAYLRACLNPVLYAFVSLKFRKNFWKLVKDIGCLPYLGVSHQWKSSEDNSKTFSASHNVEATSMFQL
CCR6 antag = antagonists of human CCR6 receptor. P51684. CHO-K1 CCR6 PathHunter beta-arrestin, luminescence, CCL20-stimulated. inhibition, % at 20 µM. 340,000 tested, 0.49% active. AID 493098;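 active = compounds whose inhibition of the agonist-driven luminescence signal at 20 µM reaches about 50%, limit read from the data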;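 note: cells stimulated with CCL20 at 14 nM final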
APJ agonist = APJ receptor agonism; P35414; CHO-K1 APJ PathHunter beta-arrestin, luminescence; 0% DMSO wells, 100% apelin; activation, % at 20 µM; 330,000 tested, 0.11% active;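 active = activation more than six SD over the plate average, tested at 20 µM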
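system = engineered CHO-K1 APJ arrestin reporter cells | input = 1000 cells per well | timing = overnight seeding, 90 min compound at 25 °C, 1 h detection | measured by = enzyme-fragment complementation luminescence | read-out = beta-arrestin recruitment to APJ as agonist activity, luminescent signal | control set = negative DMSO alone, positive Apelin-13 at 10 nM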
GAA850 FXN act = increases GAA850 frataxin promoter reporter activity; HEK293 lucGAA850 FXN promoter luciferase reporter, 24 h; percent of 10 µM SAHA response; activation, % at 6 µM; 360,000 tested, 0.56% active;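 active = activation above the average of all compounds screened plus 3 SD, cutoff fixed separately per campaign, cut at about 7.5% in these data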
EBI2 antag conf = EBI2 (human) antagonism, single concentration confirmation | shares compounds with EBI2 antag | EBI2 beta-arrestin luminescence, 7a,25-OHC antagonism | inhibition, % at 5 µM | 2,400 tested, 29% active | AID 651997;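 active = inhibition of at least 50%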
EBI2 ag = activates EBI2, counter-screen for EBI2 antagonists; shares compounds with EBI2 antag; EBI2-expressing cells, agonist mode, luminescence, 60 min; 0% vehicle, 100% 7α,25-dihydroxycholesterol control; activation, % at 5 µM; 2,400 tested, under 10 active;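 active = activation of at least 50%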
bGal counter = beta-galactosidase inhibition counter-screen; inhibition, % at 5 µM; purified beta-galactosidase, luminescent Galacton Star, 15 min; 2,400 tested, 1% active; shares compounds with EBI2 antag;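 active = replicate-average signal at least 3 plate SD below neutral wells, shown as high inhibition, flagging enzyme-inhibiting false positives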;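 note: higher means stronger loss of beta-gal luminescence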
Large screens that a line does not name were inactive (follow-up assays come after a bar, where shown).

O=C1NC[C@@H](CCCCN2CCN(CCc3ccc(O)cc3)C(=O)C2=O)N(Cc2ccccc2)C1=O	none (no result: APJ antagonist, CCR6 antag, APJ agonist, GAA850 FXN act)
CC(=O)Nc1ccc(NC(=O)C(C)OC(=O)c2ccc3ccccc3n2)cc1 (centres undefined)	none
COc1cccc(-c2cnc(C(O)c3cccc(F)c3)[nH]2)c1 (centres undefined)	none (no result: APJ antagonist, CCR6 antag, APJ agonist)
O=C(/C=C/c1ccc(OC2CSC2)cc1)c1ccc(Cl)cc1	EBI2 antag 43 | EBI2 antag conf inactive | EBI2 ag inactive | bGal counter inactive
CCn1cc(C(=O)NN)c(=O)c2cc(F)c(NC3CCCCC3)cc21	EBI2 antag 91.2 | EBI2 antag conf 62.4 | EBI2 ag inactive | bGal counter inactive
CC(C)OCCCNC(=O)c1c(N)n(/N=C/c2ccccn2)c2nc3ccccc3nc12	EBI2 antag 48 | EBI2 antag conf inactive | EBI2 ag inactive | bGal counter inactive
COc1ccc(NC(C)C(=O)Nc2cccc(S(=O)(=O)N3CCOCC3)c2)cc1OC (centres undefined)	none
CC(Oc1ccc(F)cc1)C(=O)Nc1ccc2ccccc2c1 (centres undefined)	EBI2 antag 50.0 | EBI2 antag conf inactive | EBI2 ag inactive | bGal counter inactive
Cc1ccc(C)c(OCCC(=O)OCc2csc(CC(=O)Nc3ccccc3C)n2)c1	none
O=C(/C=C/c1ccc(Cl)cc1)N1CCN(c2c(Cl)cccc2[N+](=O)[O-])CC1	EBI2 antag 98 | EBI2 antag conf 91 | EBI2 ag inactive | bGal counter inactive
CCOC(=O)[C@]12CCCC=C1N(Cc1cccc3ccccc13)C(=O)[C@H](CC(=O)N1CCN(C(=O)c3ccco3)CC1)C2	none (no result: APJ antagonist, CCR6 antag, APJ agonist, GAA850 FXN act)
Cc1ccc(-c2nnc3n2CCCCC3)cc1	none
OC[C@@H]1CN(Cc2cccc(C(F)(F)F)c2)C[C@H](n2cnc3c(NC4CC4)ncnc32)O1	EBI2 antag 64.8 (no result: APJ antagonist, CCR6 antag, APJ agonist) | EBI2 antag conf 61.6 | EBI2 ag inactive | bGal counter inactive
Cc1ccc(CNC(=O)C2CCN(S(=O)(=O)c3c(C)noc3/C=C/c3ccco3)CC2)cc1	EBI2 antag 65.2 | EBI2 antag conf inactive | EBI2 ag inactive | bGal counter inactive
O=C(O)c1cccc(-c2csc(C(O)c3cccc(Cl)c3)n2)c1 (centres undefined)	none (no result: APJ antagonist, CCR6 antag, APJ agonist)
Clc1ccc(/C=C/c2ncc[nH]2)c(Cl)c1	none
CC1CCCC(NC(=O)COC(=O)c2n[nH]c3ccccc23)C1C (centres undefined)	none
COc1cccc(NC(=O)Nc2ccc3nc(C)c(C)nc3c2)c1	none
Cc1ccc(C(=O)COC(=O)CN2C(=O)C3C4C=CC(C4)C3C2=O)cc1[N+](=O)[O-] (centres undefined)	none
CC(OC(=O)CNC(=O)c1ccc2ccccc2c1)C(=O)N(C)C1CCCCC1 (centres undefined)	EBI2 antag 50.4 | EBI2 antag conf inactive | EBI2 ag inactive | bGal counter inactive
COc1ccc([C@@H]2[C@@H]3C(=O)N(C(C)(C)C)C(=O)[C@@H]3[C@]3(Cc4ccc(Cl)cc4)C(=O)N(c4cccc(Br)c4)C(=O)N23)cc1	none
COc1ccc(/C(N)=N/OC(=O)c2cccc([N+](=O)[O-])c2)cc1OC	none
CCCC(=O)N1CCC1(C)C(=O)Nc1ccc(OC(F)F)cc1 (centres undefined)	none (no result: APJ antagonist, CCR6 antag, APJ agonist)
Cc1ccc(-c2nc(CNC(=O)c3ccco3)cs2)cc1	none
COc1ccc(CNC(=O)c2cc(=O)c3cc(C)cc(C)c3o2)cc1	none
COc1ccc(OCC(O)Cn2cnc(-c3ccc(Br)cc3)c2)cc1 (centres undefined)	EBI2 antag 48.2 | EBI2 antag conf inactive | EBI2 ag inactive | bGal counter inactive
CC1(C(=O)Nc2cnc3ccccc3c2)CCN1C(=O)CC(c1ccccc1)c1ccccc1 (centres undefined)	EBI2 antag 74.9 (no result: APJ antagonist, CCR6 antag, APJ agonist) | EBI2 antag conf 55.0 | EBI2 ag inactive | bGal counter inactive
CC(=NNC(=S)N1CCN(C2CCCCCC2)CC1)c1ccccn1	none (no result: APJ antagonist, APJ agonist)
CC(C)Nc1ncnc2c1ncn2[C@H]1CN(Cc2ccc(-c3ccccc3)cc2)C[C@@H](CO)O1	EBI2 antag 44.1 (no result: APJ antagonist, CCR6 antag, APJ agonist) | EBI2 antag conf inactive | EBI2 ag inactive | bGal counter inactive
CCC(=O)N1CCC2(CC1)Oc1ccc(Cl)cc1C(=O)C21CC(c2ccccc2)=NO1 (centres undefined)	none
COc1ccc(C2=CC(=O)C[C@H](c3ccc(Cl)cc3)C2)cc1	EBI2 antag 49.8 | EBI2 antag conf 58.8 | EBI2 ag inactive | bGal counter inactive
COc1cccc(CN2CC(C(=O)NCCc3cn4cccnc4n3)CCC2=O)c1 (centres undefined)	none (no result: APJ antagonist, CCR6 antag, APJ agonist)
COc1ccc(-n2nnnc2S(=O)(=O)Cc2ccc(C(=O)O)cc2)cc1	none
CSc1cccc(NC(=O)/C=C/c2ccc(Cl)cc2)c1	EBI2 antag 59 | EBI2 antag conf 68 | EBI2 ag inactive | bGal counter inactive
CN(NC(=S)Nc1ccc(OC(F)F)cc1)C(=S)Nc1ccc(OC(F)F)cc1	EBI2 antag 43 | EBI2 antag conf inactive | EBI2 ag inactive | bGal counter inactive
O=C(COc1ccc(F)cc1)c1ccc2c(c1)CCCC2	EBI2 antag 47.1 | EBI2 antag conf inactive | EBI2 ag inactive | bGal counter inactive
O=C(NCCc1c[nH]c2ccccc12)C(=O)NCC(c1ccco1)N1CCN(c2ccc(F)cc2)CC1 (centres undefined)	EBI2 antag 41.0 | EBI2 antag conf inactive | EBI2 ag inactive | bGal counter inactive
Cc1ccc(-c2nnc(N3CCN(C(=O)COc4ccccc4)CC3)c3ccccc23)cc1	EBI2 antag 86.2 | EBI2 antag conf 53.0 | EBI2 ag inactive | bGal counter inactive
O=C(Nc1nc(-c2cccs2)cs1)c1ccc(S(=O)(=O)N2CCCCC2)cc1	EBI2 antag 42 | EBI2 antag conf inactive | EBI2 ag inactive | bGal counter inactive
Cc1cc(Cl)ccc1Oc1ncnc2oc(-c3ccccc3)cc12	EBI2 antag 53.1 | EBI2 antag conf inactive | EBI2 ag inactive | bGal counter inactive
OC(COc1ccc(Cl)cc1)CSc1ccccn1 (centres undefined)	EBI2 antag 52 | EBI2 antag conf inactive | EBI2 ag inactive | bGal counter inactive
CCCNC(=O)c1cc(S(=O)(=O)N2CCc3ccccc32)cn1C	none
CCCc1cc(C(=O)N2CCCC(C(=O)c3cc(C)c(OC)c(C)c3)C2)n(C)n1 (centres undefined)	none
FC(F)Oc1ccc(NC(=S)Nc2ccc3cn[nH]c3c2)cc1	EBI2 antag 53 | EBI2 antag conf inactive | EBI2 ag inactive | bGal counter inactive
Cc1cccc(Oc2ncnc3oc(-c4ccccc4)cc23)c1C	EBI2 antag 66.5 | EBI2 antag conf inactive | EBI2 ag inactive | bGal counter inactive
